How the values were obtained:
Format in all cases: functional, organism-based
Plasmodium falciparum [1] = assay: Antimalarial activity against chloroquine-sensitive Plasmodium falciparum 3D7 by hypoxanthine uptake
Outline: (§1)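 Synchronous parasites diluted in A-positive human erythrocytes with RPMI 1640 + 10% human serum, 25 mM HEPES, 25 mM NaHCO₃, to 0.2 parasitemia and 1.5 hematocrit. Added to wells predosed with drug, 0.06 to 200 µM in triplicate. 1 µCi [³H]hypoxanthine per well, 42 h at 37 °C. Incorporated radioactivity counted by scintillation. IC50 from non-linear regression of log-dose/response versus drug-free controls.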

Plasmodium falciparum [2] = assay: Antimalarial activity against chloroquine-resistant Plasmodium falciparum W2 by hypoxanthine uptake; outline: as §1
Plasmodium falciparum [3] = assay: Antimalarial activity against chloroquine-resistant Plasmodium falciparum FCR3 by hypoxanthine uptake; outline: as §1
Plasmodium falciparum [4] = assay: Antimalarial activity against chloroquine-resistant Plasmodium falciparum Bre1 by hypoxanthine uptake; outline: as §1

SMILES	IC50 (Plasmodium falciparum [1]) [nM]	IC50 (Plasmodium falciparum [2]) [nM]	IC50 (Plasmodium falciparum [3]) [nM]	IC50 (Plasmodium falciparum [4]) [nM]
N=C(N)NCCCC(N)C(=O)NCC(=O)NCCCCCCNC(=O)c1c2ccccc2nc2ccccc12 (configuration not stated)	42000	43600	42500	47600
COc1ccc2nc3cc(Cl)ccc3c(NCCCCCCN)c2c1	130	180	200	170
COc1ccc2nc3cc(Cl)ccc3c(NCCCCCCNC(=O)CCNC(=O)CCNC(=O)C(N)CCCNC(=N)N)c2c1 (configuration not stated)	3320	940	860	860
COc1ccc2nc3cc(Cl)ccc3c(NCCCCCCNC(=O)CCCNC(=O)CNC(=O)C(N)CCCNC(=N)N)c2c1 (configuration not stated)	840	820	670	500
COc1ccc2nc3cc(Cl)ccc3c(NCCCCCCNC(=O)CCCN)c2c1	190	570	540	180
COc1ccc2nc3cc(Cl)ccc3c(NCCCCCCNC(=O)CCCNC(=O)CN)c2c1	890	830	810	620
COc1ccc2nc3cc(Cl)ccc3c(NCCCCCCNC(=O)CCN)c2c1	910	1250	1250	1260
N=C(N)NCCCC(N)C(=O)NCC(=O)NCCCCCCCC(=O)Nc1c2ccccc2nc2ccccc12 (configuration not stated)	27100	30500	27200	28700

Source: ChEMBL document CHEMBL1147882, “In vitro efficiency of new acridyl derivatives against Plasmodium falciparum” (Bioorg Med Chem, 2007)
